Source: PubChem BioAssay
An excerpt weighted towards active compounds, which were near 3.3% of everything screened.
HTR2A ag – activates the mouse 5-HT2A serotonin receptor | P35363 | actives 0.66% (n = 360,000) | CHO-K1 mHTR2A beta-arrestin complementation, luminescence; percent of 30 µM serotonin response | activation, % at 7.6 µM;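 active = activation above a run cutoff, the mean activation of all tested compounds plus 3 SD, cut at about 14% in these data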;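 note: 0% = plate median of compound wells and 100% = 30 µM serotonin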
HGIII-sPLA2 inh – Inhibits HGIII-sPLA2 liposome hydrolysis, primary screen; inhibition, % at 12.2 µM; QFRET BODIPY PC-A2 liposome hydrolysis, fluorescence; AID 743126; actives 0.56% (n = 370,000); Q9NZ20;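 active = inhibition above mean plus 3 SD of compounds lying within the high and low control bounds, cut at about 19% in these data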;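 note: 0% = median of test compound wells and 100% = no enzyme DMSO wells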
CendR NRP1 mod – modulators of CendR peptide binding to human neuropilin-1. O14786. FAM-RPARPAR peptide binding to NRP-1, fluorescence polarization. inhibition, % at 25 µM. actives 0.85% (n = 360,000);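 active = inhibition or corrected inhibition above about 18%, plus a signal ratio from 0.5 to 1.5, limit read from the data, passing the limit was not always enough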
Target sequence (O14786 whole entry, looked up): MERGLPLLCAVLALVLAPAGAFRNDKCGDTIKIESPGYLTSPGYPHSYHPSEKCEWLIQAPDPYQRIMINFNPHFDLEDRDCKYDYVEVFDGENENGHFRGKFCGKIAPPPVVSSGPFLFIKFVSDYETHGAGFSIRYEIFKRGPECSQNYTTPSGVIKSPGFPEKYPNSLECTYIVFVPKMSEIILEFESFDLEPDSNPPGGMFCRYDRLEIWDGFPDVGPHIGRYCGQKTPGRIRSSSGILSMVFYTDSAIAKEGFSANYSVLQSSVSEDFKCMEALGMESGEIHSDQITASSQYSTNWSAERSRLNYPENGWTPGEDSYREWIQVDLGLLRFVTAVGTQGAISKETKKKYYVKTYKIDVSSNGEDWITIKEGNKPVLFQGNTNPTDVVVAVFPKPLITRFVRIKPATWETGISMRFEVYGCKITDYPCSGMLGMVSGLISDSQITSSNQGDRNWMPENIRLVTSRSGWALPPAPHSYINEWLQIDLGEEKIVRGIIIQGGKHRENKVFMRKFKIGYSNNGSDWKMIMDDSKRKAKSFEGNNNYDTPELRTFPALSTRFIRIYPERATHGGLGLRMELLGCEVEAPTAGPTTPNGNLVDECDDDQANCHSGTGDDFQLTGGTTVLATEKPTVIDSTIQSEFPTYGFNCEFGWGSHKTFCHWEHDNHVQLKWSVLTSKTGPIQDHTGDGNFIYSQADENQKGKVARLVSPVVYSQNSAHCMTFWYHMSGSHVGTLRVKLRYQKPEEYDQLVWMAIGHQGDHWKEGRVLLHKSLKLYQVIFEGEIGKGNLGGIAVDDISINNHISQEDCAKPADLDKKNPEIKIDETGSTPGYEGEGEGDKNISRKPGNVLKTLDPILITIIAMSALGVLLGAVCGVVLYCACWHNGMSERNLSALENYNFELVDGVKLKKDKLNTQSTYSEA
Lipid droplet – hepatic lipid droplet formation modulation. AML12 mouse hepatocytes, oleate lipid droplets, BODIPY imaging. inhibition, % at 6.5 µM. actives 0.4% (n = 240,000);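 active = lipid droplet intensity inhibited by at least 50%, with more than 500 cells counted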
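Assay system: AML12 hepatocytes (mouse); Probe or stimulus: oleic acid at 100 µM to induce lipid droplet formation; Dosing: compound at 6.5 µM only; Schedule: compound with oleate, overnight; Detection: fluorescence imaging, 20x objective, two fields per well; Measure: % inhibition of lipid droplet signal.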
Arr AP2 block – blocks beta-arrestin peptide binding to AP2 adaptin | FITC-arrestin peptide / GST-AP2 beads, flow cytometry; AP2 beta2 appendage carries R879A mutation | inhibition, % at 10 µM | actives 0.31% (n = 340,000) | AID 504490;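 active = inhibition above a set limit, near 3 SD of compounds lacking own fluorescence, cut at about 54% in these data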;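 note: plate controls were DMSO wells for no effect and 5 µM unlabelled arrestin peptide for full effect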
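Assay system: GST-AP2 R879A bound to glutathione beads, E. coli-expressed; Medium: PBS with 0.05% Tween 20 and 0.1% BSA; Also added: fluorescein-tagged arrestin peptide at 50 nM final; Timing: 12 min plus 1 h, RT; Measured by: flow cytometry, FL1 (488/535 nm); Evaluation: percent drop in bead-associated FITC signal.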
PfM18AAP inh-1 – blocks P. falciparum M18 aspartyl aminopeptidase | inhibition, % at 7.35 µM | actives 1.2% (n = 290,000) | recombinant PfM18AAP, H-Glu-NHMec fluorogenic cleavage;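 active = inhibition above the campaign mean inhibition over all tested compounds plus 3 SD, cut at about 28% in these data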;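 note: 0% = plate median of test compound wells and 100% = 2 mM ZnCl2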
PfM18AAP inh-2 – confirmation of Plasmodium falciparum M18 aspartyl aminopeptidase inhibitors | recombinant PfM18AAP, H-Glu-NHMec fluorogenic cleavage | actives 28% (n = 2,400) | shares compounds with PfM18AAP inh-1 | inhibition, % at 7.35 µM;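 active = mean inhibition over replicate wells above the hit cutoff set for the earlier primary screen, cut at about 29% in these data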;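 note: 0% = median of test compound wells and 100% = 2 mM ZnCl2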
CTSL1 confirm – counter-screen for PFM18AAP inhibitors: confirmation of human cathepsin L inhibitors. shares compounds with PfM18AAP inh-1. purified cathepsin L1, Z-Leu-Arg-MCA fluorescence. inhibition, % at 5.96 µM. 2,400 tested, under 10 active;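 active = average inhibition across replicates above the hit cutoff set in the earlier primary screen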;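 note: 0% = median of test compound wells and 100% = Z-Phe-Ala-diazomethylketone 1 µM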
Numbers without * were called inactive; x = no result given.

SMILES	HTR2A ag	HGIII-sPLA2 inh	CendR NRP1 mod	Lipid droplet	Arr AP2 block	PfM18AAP inh-1	PfM18AAP inh-2	CTSL1 confirm
CCCCNC(=O)Cn1c(=O)oc2cc(S(=O)(=O)N3CC(C)CC(C)C3)ccc21 (stereo not given)	8	0	-5	x	33	5	x	x
COP(=O)(O)CCOCCC(CC(C)C)NC(=O)OCc1ccccc1 (stereo not given)	x	16	x	x	x	x	x	x
COc1ccc(/C=C(\C#N)C(=O)C(C)(C)n2cncn2)cc1	3	-2	7	45	-6	59*	-8	-2
O=C(COC(=O)Cc1ccc(Cl)cc1Cl)NCCC1=CCCCC1	12	-2	-12	-3	8	-4	x	x
C/C(=C/c1oc2ccc(O)cc2c1[N+](=O)[O-])N(C)C	3	3	12	-2	9	37*	-23	8
CCc1ccc([C@@H]2C[C@H]3[C@@H](CN2S(=O)(=O)c2ccc(C)cc2)C(=O)C[C@@H](c2ccccc2)N3S(=O)(=O)c2ccc(C)cc2)cc1	-1	-5	4	x	x	x	x	x
CCN(CC)c1ccc2c(c1)OC(N)=C(C#N)C2c1cccnc1 (stereo not given)	6	-53	74	x	-8	45*	9	1
COc1ccc(-n2c(SCC(=O)C(C)(C)C)nc3c(sc(=S)n3-c3ccccc3)c2=O)c(OC)c1	2	-15	-10	-5	-2	37*	14	4
O=C(O)c1ccc(Cn2cc(/C=C\[N+](=O)[O-])c3ccccc32)o1	3	-5	-36	-2	42	39*	-29	-4
C=CCN1C(=O)c2n[nH]c(COC)c2C1c1ccc(F)cc1 (stereo not given)	x	4	x	x	x	x	x	x
COc1ccccc1C(=O)NCCC(=O)NCC1COc2ccccc2O1 (stereo not given)	1	0	10	x	28	x	x	x
Cc1[nH]c(=S)c(C#N)c(C)c1Cc1ccccc1	9	16	9	-10	-12	7	x	x
CCCS(=O)(=O)NC(=O)C1(C)CCN(C(=O)c2snnc2C)C1 (stereo not given)	0	4	-7	x	x	x	x	x
COc1ccccc1NS(=O)(=O)c1cc(NC(=O)C2CC2)ccc1N1CCOCC1	x	x	x	-8	x	42*	-27	1
CCc1nnc(NC(=O)CSc2nnc(CNC(=O)c3ccc(OC)c(OC)c3)o2)s1	3	-4	9	4	-17	42*	-25	-4
O=C(NNc1ccc(F)cc1F)c1c(F)cccc1Cl	2	10	19	18	1	33*	6	2
CC(=O)N/C(=C/c1ccc([N+](=O)[O-])cc1)C(=O)O	3	1	4	-7	35	32*	-37	-3
Cc1ncc(CO)c(/C=N/NC(=O)c2ccccc2Br)c1O	-3	1	-1	-19	-5	35*	-14	4
COc1cc(Cl)ccc1OC1(C)CCN(Cc2ccc(SC)cc2)C1 (stereo not given)	-1	9	-2	x	x	x	x	x
CN1C(c2ccccc2)CC2CN(c3ccccc3)C(=O)C21 (stereo not given)	x	-4	x	x	x	x	x	x
CC(C)(C)c1ccc(O)c(N)c1	x	x	x	x	x	46*	76*	-3
COc1cccc(-c2nc(NCc3ccco3)c3ccccc3n2)c1O	-2	2	-20	3	-1	-14	x	x
CSCC[C@H](NC(=O)N1CCn2c1nc1ccccc12)C(=O)N[C@@H](C(=O)O)c1ccccc1	0	12	-17	-13	17	51*	42*	-5
CCCCC(=O)NC(c1ccc(Cl)cc1)c1ccc2cccnc2c1O (stereo not given)	2	16	-2	x	1	1	x	x
CCCOc1ccc(C(=O)OCC(=O)c2c(N)n(C)c(=O)n(C)c2=O)cc1OCC	4	-4	6	5	17	-5	x	x
SMILES	HTR2A ag	HGIII-sPLA2 inh	CendR NRP1 mod	Lipid droplet	Arr AP2 block	PfM18AAP inh-1	PfM18AAP inh-2	CTSL1 confirm
COC[C@@H]1CCCN1c1ccc2c(c1)OCCCN(C1CC1)S2(=O)=O	x	-5	x	x	x	x	x	x
O=C1S/C(=C\C=C\c2ccco2)C(=O)N1c1ccc(O)cc1	1	-2	-66	4	6	39*	-39	11
Cc1noc(C)c1C(=O)N1CCC(C(=O)c2ccc(F)cc2F)CC1	2	8	3	2	-6	16	x	x
Cc1cc(-c2n[nH]c(=S)n2N=Cc2c3ccccc3cc3ccccc23)n[nH]1	x	11	x	x	x	x	x	x
O=c1cc(-c2ccc(O)c(O)c2)oc2c(C3O[C@H](CO)[C@@H](O)[C@H](O)[C@H]3O)c(O)cc(O)c12 (stereo not given in full)	-2	5	-61	-2	7	68*	45*	-1
CCOC(=O)[C@]12CCCC=C1N(Cc1ccco1)C(=O)[C@H](CC(=O)NCc1cccc3ccccc13)C2	0	-26	14	x	x	x	x	x
COc1cc(/C=C2/SC(=S)N(Cc3ccccc3)C2=O)ccc1O	-1	-8	-206	4	13	-8	x	x
CCCCn1c(N)c(Sc2ccc(Cl)cc2)c(=O)[nH]c1=O	2	6	-6	-10	2	-3	x	x
O=C(CCc1ccc(O)c(O)c1)NNC(=S)Nc1ccc(Br)cc1Cl	7	14	13	2	19	54*	10	-9
O=C(Cn1sc2ccccc2c1=O)NC12CC3CC(CC(C3)C1)C2	8	x	-9	-16	30	34*	21	1
O=C(CSc1nc2ccccc2c(=O)[nH]1)c1ccc(O)c(O)c1	-1	-11	-68	-26	7	65*	68*	2
O=c1cc(CN2CCOCC2)c2ccc(O)c(O)c2o1	5	-1	12	-3	0	36*	9	-4
Cc1cccc(N=C(NO)c2nonc2N)c1	-2	-13	8	7	14	33*	13	-2
Cc1c(O)ccc(C(=O)CN2CCN(Cc3ccc4c(c3)OCO4)CC2)c1O	-6	16	-10	-6	12	93*	-18	2
O=c1cccccc1NCc1ccccc1	7	-4	-11	2	12	42*	-41	3
COc1cccc(C2=CC(=O)CCC2)c1	0	1	11	x	3	x	x	x
COc1ccc(CN2CN(c3ccc(Cl)cc3)C(=O)N(n3cnnc3)C2)cc1	4	-1	-8	x	4	51*	40*	-2
Cc1ccc(S(=O)(=O)N2CC=C(c3ccc(F)cc3)CC2)cc1	-8	-8	4	-1	0	76*	-53	-3
Cc1ccc(Cl)cc1NC(=S)Nn1cnnc1	4	0	-1	-7	27	77*	63*	0
CCCCc1nc(SCC(=O)N2CCOCC2)c2c(=O)n(C)c(=O)n(C)c2n1	14	0	11	-3	16	-4	x	x
